Compounds with a hit are over-represented: about 3% of the library has one in this group of screens.
Lipid droplet: hepatic lipid droplet formation modulation; inhibition, % at 6.5 µM; AID 1656; AML12 mouse hepatocytes, oleate lipid droplets, BODIPY imaging; 240,000 compounds, 0.4% hits;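 active = lipid droplet intensity inhibited by at least 50%, with more than 500 cells counted; inconclusive = wells with under 300 cells, treated as cytotoxic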
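material = mouse AML12 hepatocyte cell line, fixed after treatment | also added = 100 µM oleic acid challenge | doses = compound at 6.5 µM only | schedule = overnight exposure | technique = Image-based BODIPY and DAPI two-channel analysis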
NPR1 activator: GC-A (human) enzyme activation | 370,000 compounds, 0.14% hits | HEK293 GC-A cells, cGMP TR-FRET, EC30 ANP; 0% at EC30 ANP, 100% saturating ANP | activation, % at 10 µM | P16066; in the data active = activation above about 40%
aDG glyco up: increases alpha dystroglycan glycosylation | Pro5-aDG cells, alpha-DG glycosylation AlphaScreen (IIH6); 0% Pro5, 100% B10-LARGE cell signal | activation, % at 10 µM | 360,000 compounds, 0.22% hits;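 active = activation of at least 8% versus controls, or a plate z-score of at least 8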;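 note: Pro5 are CHO cells carrying HIG-tagged alpha-DG that lacks glycosylation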
JMJD2C inh: blocks human GASC-1 demethylase activity. Q9H3R0. GST-JMJD2C(1-420) H3K9me3 demethylation, DELFIA europium. AID 2099. inhibition, % at 2.35 µM. 330,000 compounds, 0.069% hits;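 active = more than half of a compound's replicate wells show inhibition beyond 50%, single wells judged on their own value; inconclusive = some, but no more than half, of replicates pass 50% inhibition; inactive = no replicate passes 50% inhibition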;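 note: signal counts dimethyl H3K9 product captured on neutravidin plate; 0% = median of DMSO wells and 100% = 0.3 times that DMSO median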
NR3A LBD binder: NR3A (human) ligand-binding domain modulation; NR3A LBD differential scanning fluorimetry, Tm shift; 0% = protein alone, 100% = glycine-bound protein; 340,000 compounds, 2.5% hits; Tm shift relative to glycine control, % at 25 µM; AID 1259313;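 active = melting temperature shift of at least 10% of the positive control shift, at one fixed dose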
GC-B act: GC-B (human) receptor activation | P20594 | HEK293-GC-B cells, CNP EC30, cGMP TR-FRET; 0% at EC30 CNP, 100% saturating CNP | activation, % at 10 µM | 370,000 compounds, 0.11% hits;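 active = activation at 10 µM reaching about 35% in either raw or pattern-adjusted values, limit read from the data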
Target sequence (P20594 whole entry, looked up): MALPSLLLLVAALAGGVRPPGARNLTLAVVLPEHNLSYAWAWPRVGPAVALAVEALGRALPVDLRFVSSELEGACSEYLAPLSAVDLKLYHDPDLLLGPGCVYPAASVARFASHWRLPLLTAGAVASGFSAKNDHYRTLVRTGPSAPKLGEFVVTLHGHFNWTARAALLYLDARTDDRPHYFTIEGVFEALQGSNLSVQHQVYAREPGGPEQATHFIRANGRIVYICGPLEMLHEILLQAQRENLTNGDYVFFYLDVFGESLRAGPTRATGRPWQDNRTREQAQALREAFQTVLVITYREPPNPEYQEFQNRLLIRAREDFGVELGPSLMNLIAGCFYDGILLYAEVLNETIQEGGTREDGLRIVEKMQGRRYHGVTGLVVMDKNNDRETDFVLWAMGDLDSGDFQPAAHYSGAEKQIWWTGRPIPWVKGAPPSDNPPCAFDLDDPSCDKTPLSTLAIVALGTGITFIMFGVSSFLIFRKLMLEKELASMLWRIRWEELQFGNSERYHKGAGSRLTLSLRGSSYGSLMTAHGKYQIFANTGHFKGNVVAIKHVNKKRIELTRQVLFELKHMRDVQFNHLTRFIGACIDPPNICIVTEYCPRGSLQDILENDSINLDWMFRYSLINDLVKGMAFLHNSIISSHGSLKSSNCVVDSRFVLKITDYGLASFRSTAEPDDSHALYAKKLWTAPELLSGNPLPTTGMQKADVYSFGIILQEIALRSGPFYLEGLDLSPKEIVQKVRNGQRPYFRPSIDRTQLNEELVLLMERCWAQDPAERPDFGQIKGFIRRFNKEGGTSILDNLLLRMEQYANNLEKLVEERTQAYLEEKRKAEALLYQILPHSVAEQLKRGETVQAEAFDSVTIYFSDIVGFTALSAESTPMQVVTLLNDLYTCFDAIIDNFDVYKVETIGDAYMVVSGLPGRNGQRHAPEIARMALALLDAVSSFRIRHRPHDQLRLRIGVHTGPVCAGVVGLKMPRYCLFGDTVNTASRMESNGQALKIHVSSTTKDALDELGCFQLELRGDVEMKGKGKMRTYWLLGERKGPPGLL
* marks the source's active call; other numbers are inactive results; u = inconclusive; x = no result given.

SMILES	Lipid droplet	NPR1 activator	aDG glyco up	JMJD2C inh	NR3A LBD binder	GC-B act
Cc1ccc2nc(SCC(=O)c3cc(C)n(C)c3C)[nH]c2c1	4.1	4.0	-0.1	-3.0	1.3	-10.0
CCOc1cc(N2CCOCC2)c(OCC)cc1NC(=O)Cn1[nH]c(=O)c2ccccc2c1=O	-2.6	25.9	-0.5	-3.2	-1.7	35.7*
NNc1nc(-c2ccccc2)nc2sc3c(c12)CCCC3	-5.9	3.5	-0.1	-5.1	0.2	4.3
Cc1cc(N2C(=O)C(=O)/C(=C(/O)c3ccc(F)cc3)C2c2cccc(Br)c2)no1 (stereo unspecified)	x	-4.8	-0.2	56.2*	-17.9	-0.2
O=C(CSc1nc2ccccc2[nH]1)c1ccccc1F	-2.7	-0.8	0.1	-1.5	-1.8	-2.0
CCOC(=O)c1ccc(NC(=O)COc2ccc(CNCCO)cc2OCC)cc1	10.5	-0.5	1.2	6.0	-1.6	-3.5
Cc1cc(C)cc(N=Cc2ccc([N+](=O)[O-])s2)c1	-4.1	-0.9	-0.3	6.3	-20.4	-0.4
Cc1ccc(CNC(=O)C2CCCN2S(=O)(=O)c2ccc(Cl)cc2)cc1 (stereo unspecified)	-7.9	-0.3	0.1	17.3	-2.5	0.4
CN(CCc1ccccc1)C(=O)c1ccc(NC(=O)Cc2ccc(NC(=O)C3CCN(S(=O)(=O)c4cccc([N+](=O)[O-])c4)CC3)cc2)cc1	x	3.6	0.0	x	7.2	2.6
C=CCNC(=O)/C(C#N)=C/c1c(C)nn(-c2ccc(Cl)cc2)c1Cl	-4.1	46.3*	0.0	8.0	0.2	3.8
CC1=CC2(C(Cc3ccccc3)N(CC3CC3)C(=NC(=O)c3ccccc3)N2C(=O)OCc2ccccc2)n2c(=O)n(-c3ccccc3)c(=O)n2C1 (stereo unspecified)	x	-7.1	x	x	x	-8.7
COC(=O)c1ccc(NC(C(=O)OC)C(C)C)c([N+](=O)[O-])c1 (stereo unspecified)	-1.1	0.7	0.2	8.0	8.6	-0.3
O=C(NCc1cccs1)C1CCC(CNS(=O)(=O)c2ccccc2)CC1 (stereo unspecified)	-8.3	1.0	-0.3	1.0	2.0	0.9
COc1ccc(NC(=O)Nc2ccc(OCC(=O)N3CCOCC3)cc2)cc1OC	x	0.4	-0.4	6.0	10.7*	-0.7
Cc1c(Cc2ccccc2)sc(/N=C/c2c(O)ccc3ccccc23)c1C(N)=O	-2.5	x	0.2	-7.0	11.5*	x
O=C(N/N=C/c1cccc(Oc2ccccc2)c1)c1ccc(O)cc1O	-15.2	2.9	-0.2	-3.1	31.1*	-5.0
Cc1nn(CCC(=O)NNC(=O)Nc2ccc(F)cc2)c(C)c1[N+](=O)[O-]	x	-5.1	x	x	x	-4.2
COc1ccc(CN2CCCCC2C)c(C)c1C (stereo unspecified)	4.0	-0.6	-0.1	50.0*	-0.1	1.2
CC(C)C(=O)Nc1nnc(SCC(=O)Nc2ccc3c(c2)OCO3)s1	28.5	-2.3	0.3	0.4	36.5*	0.1
Cc1ccc(-c2cc(C(=O)N/N=C/c3ccccc3O)n[nH]2)o1	9.6	4.2	0.1	20.3	30.9*	-1.4
Cc1cccc(CNC(=S)OC2CCC23CCC(c2ccccc2)CC3)c1 (stereo unspecified)	x	0.1	x	x	x	1.6
Cn1c(NCC(O)c2ccccc2)nc2c1c(=O)n(Cc1ccc(Cl)c(Cl)c1)c(=O)n2C (stereo unspecified)	x	7.8	0.2	-0.6	12.2*	19.8
COc1cc(OC)cc(C(=O)NCC2CCN(C(=O)C(=O)c3cccs3)CC2)c1	x	-1.4	x	x	x	-0.5
CCCCOCCCNC(=S)Nc1ccc(S(=O)(=O)N2CCOCC2)cc1	1.0	-2.4	0.2	7.4	-2.1	3.2
O=C(Nc1cc(Oc2ccc(Cl)cc2)cc([N+](=O)[O-])c1)c1ccco1	-20.4	18.2	0.0	6.3	21.5*	3.9
SMILES	Lipid droplet	NPR1 activator	aDG glyco up	JMJD2C inh	NR3A LBD binder	GC-B act
NC(=O)c1ccsc1NC(=O)CSc1nc2ccccc2c(=O)n1CCCO	-7.9	0.8	0.0	33.0	-0.4	3.8
CCOCC(=O)Nc1ccc(S(=O)(=O)NCCc2ccccc2)cc1	17.9	0.4	0.2	-19.9	11.4*	-1.4
COC(=O)c1ccc(C(=O)NC2CCCc3c2cnn3-c2ccc(C)c(C)c2)cc1 (stereo unspecified)	-135.5	-4.3	0.2	4.0	6.0	0.2
CC(C)CC1O[C@@H](C)[C@@H]2CN3CCc4c([nH]c5ccccc45)[C@@H]3C[C@@H]2N1C (stereo partly specified)	x	2.7	x	x	x	-2.8
CCSc1nc(N2CCCCC2)c2c(c1C#N)CCCC2	2.0	-41.3	-0.1	5.7	0.1	-0.1
Cc1cc(SCC(=O)c2ccc(O)c(O)c2)nc2ccccc12	-5.0	-3.5	0.1	-2.0	12.0*	-4.2
COc1ccc(NS(=O)(=O)c2cc([N+](=O)[O-])ccc2NN=Cc2ccccc2OCC(=O)O)cc1	x	-0.8	0.1	4.5	40.2*	3.4
Cc1ccc(NC(=O)COC(=O)COc2cccc3c2OC(C)(C)C3)c(C)c1	x	1.3	0.0	-5.5	0.5	3.4
CC(=O)OCC(COC(C)=O)(CN1C(=O)c2ccccc2C1=O)CN1C(=O)c2ccccc2C1=O	x	0.5	x	x	x	5.2
C=CCn1c(SCC(=O)Nc2cc(C)on2)nc2sc(CC)cc2c1=O	-15.3	-0.7	0.0	-21.0	-0.9	-15.0
CCC(=O)Nc1ccc(C(=O)Nc2ccc3c(c2)OCO3)cc1	x	9.3	0.0	7.9	2.2	4.7
CCN(CC)CC(=O)Nc1c(C)cc(C)cc1C	x	x	x	x	10.2*	x
Cc1ccc(C(C(=O)NC(C)(C)C)N(Cc2ccco2)C(=O)Cn2nnc(-c3cccs3)n2)cc1 (stereo unspecified)	-6.2	-5.2	0.3	-12.6	12.5*	-2.7
CCOCCn1ccc2c(OCC(=O)Nc3cc(OC)ccc3OC)cccc2c1=O	x	16.0	-0.3	-3.5	11.4*	12.6
O=C(Nc1ccc(OC(F)(F)F)cc1)Oc1ccccc1N1CCCCC1	-23.5	1.9	-0.2	-9.4	13.1*	2.3
COc1cc(C(=O)Nc2nc(-c3ccc(C)cc3)cs2)ccc1OCC(=O)N1CCOCC1	88.2*	10.3	-0.5	7.0	-6.1	-1.0
COc1cc2cc(C(=O)N/N=C/c3ccc(F)cc3)[nH]c2cc1OC	12.4	-5.6	-0.1	-2.4	13.1*	-3.5
CCCCOCCCNC(=O)C[C@H]1C(=O)N(Cc2ccc(OC)cc2)C2=CCCCC[C@@]21C(=O)OC	x	-3.5	x	x	x	-1.9
Cc1nn(C)cc1C(=O)Nc1cc(Oc2ccc(Cl)cc2)cc([N+](=O)[O-])c1	-3.0	-0.6	0.4	7.6	17.3*	-9.6
